Laboratory results taken from ChEMBL document CHEMBL5303300, “EUbOPEN Chemogenomics Library - Multiplex” (2023).
Several values for one entry are separate records, joined by “and”; a condition that tells them apart may be missing. Equal entries are not always repeated.

System: Fibroblast
Assay: Multiplex assay against human fibroblast
Assay type: toxicity, cell-based
Settings: number of replicates 2
How it was run: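 On a CQ1 microscope at 37°C and 5% CO2, live cells were imaged after compound addition. They had been stained at seeding with Hoechst33342, BioTracker Green Microtubule Cytoskeleton Dye, MitoTracker Red and Annexin V Alexa Fluor 680. CellPathfinder machine-learning gating assigned cells to Hoechst high-intensity objects or normal cells, normal cells to healthy, pyknosed or fragmented nuclei, and pyknosed cells to mitotic or apoptotic. Tubulin, mitochondrial-mass and membrane-permeability phenotypes are per cents of healthy-nucleus cells.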

[1] = 12 h, 1 µM, compound concentration 1 uM
[2] = 12 h, 10 µM, compound concentration 10 uM
[3] = 24 h, 1 µM, compound concentration 1 uM
[4] = 24 h, 10 µM, compound concentration 10 uM
[5] = 48 h, 1 µM, compound concentration 1 uM
[6] = 48 h, 10 µM, compound concentration 10 uM

## CCN1C(=O)N(c2c(F)c(OC)cc(OC)c2F)Cc2cnc3[nH]c(CN4CCOCC4)cc3c21 [PEMIGATINIB]
[1]
  Population Apoptotic (%): 60% and 45%
  Population Fragmented Nuclei (%): 8%
  Population Healthy Nuclei (%): 75% and 58%
  Population Hoechst High Intensity Objects (%): 0%
  Population Membrane Permeable-Phenotype (%): 3% and 8%
  Population Mitochondria Different-Phenotype (%): 1%
  Population Mitotic Cells (%): 40% and 54%
  Population Normal (%): 99% and 100%
  Population Pyknosed Nuclei (%): 15% and 33%
  Population Tubulin-Different-Phenotype (%): 13% and 14%
  Total Cell Count: 220 and 246
[2]
  Population Apoptotic (%): 57% and 38%
  Population Fragmented Nuclei (%): 12% and 20%
  Population Healthy Nuclei (%): 53% and 51%
  Population Hoechst High Intensity Objects (%): 0%
  Population Membrane Permeable-Phenotype (%): 8% and 12%
  Population Mitochondria Different-Phenotype (%): 1% and 4%
  Population Mitotic Cells (%): 42% and 61%
  Population Normal (%): 100%
  Population Pyknosed Nuclei (%): 33% and 28%
  Population Tubulin-Different-Phenotype (%): 37% and 26%
  Total Cell Count: 134 and 190
[3]
  Population Apoptotic (%): 72% and 67%
  Population Fragmented Nuclei (%): 8% and 7%
  Population Healthy Nuclei (%): 76% and 61%
  Population Hoechst High Intensity Objects (%): 0%
  Population Membrane Permeable-Phenotype (%): 5% and 7%
  Population Mitochondria Different-Phenotype (%): 1% and 0%
  Population Mitotic Cells (%): 27% and 32%
  Population Normal (%): 99% and 100%
  Population Pyknosed Nuclei (%): 15% and 30%
  Population Tubulin-Different-Phenotype (%): 7% and 14%
  Total Cell Count: 237 and 226
[4]
  Population Apoptotic (%): 69% and 46%
  Population Fragmented Nuclei (%): 16% and 20%
  Population Healthy Nuclei (%): 57% and 50%
  Population Hoechst High Intensity Objects (%): 0%
  Population Membrane Permeable-Phenotype (%): 3% and 5%
  Population Mitochondria Different-Phenotype (%): 3%
  Population Mitotic Cells (%): 30% and 53%
  Population Normal (%): 100%
  Population Pyknosed Nuclei (%): 26% and 28%
  Population Tubulin-Different-Phenotype (%): 29% and 11%
  Total Cell Count: 136 and 182
[5]
  Population Apoptotic (%): 75% and 71%
  Population Fragmented Nuclei (%): 10%
  Population Healthy Nuclei (%): 76% and 60%
  Population Hoechst High Intensity Objects (%): 0%
  Population Membrane Permeable-Phenotype (%): 5% and 3%
  Population Mitochondria Different-Phenotype (%): 0%
  Population Mitotic Cells (%): 24% and 28%
  Population Normal (%): 99%
  Population Pyknosed Nuclei (%): 13% and 28%
  Population Tubulin-Different-Phenotype (%): 5% and 8%
  Total Cell Count: 240 and 232
[6]
  Population Apoptotic (%): 81% and 83%
  Population Fragmented Nuclei (%): 17% and 25%
  Population Healthy Nuclei (%): 57% and 51%
  Population Hoechst High Intensity Objects (%): 0%
  Population Membrane Permeable-Phenotype (%): 5% and 8%
  Population Mitochondria Different-Phenotype (%): 1%
  Population Mitotic Cells (%): 18% and 16%
  Population Normal (%): 100%
  Population Pyknosed Nuclei (%): 25% and 22%
  Population Tubulin-Different-Phenotype (%): 25% and 18%
  Total Cell Count: 128 and 166
